# Reference: publication PMC9290582 (British Journal of Clinical Pharmacology, 2021)
# Experiments:
# [1] = Model-predicted steady-state exposure and covariate effects; assay type: in vivo, human; details: for Reduction of AUC24h,ss by coadministration of PPIs: population PK study; for Exposure lower with concomitant PPI use: relative to a reference patient
# Procedure, shortened: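 Exposure simulated stochastically from the final population PK model at 100 mg BID. AUC24h,ss and Cmax,ss were reported as model-predicted medians (90% prediction interval) relative to a reference patient: B-cell malignancy, ECOG PS 0 or 1, no concomitant PPI. A covariate effect was deemed not relevant if its change and 95% CI fell within 0.8–1.25.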
# [2] = healthy subjects; ref data on file; cited from earlier work
# [3] = cited from earlier work
# [4] = high-calorie meal vs. fasting conditions; cited from earlier work
# [5] = Population pharmacokinetic analysis; assay type: in vivo, human; details: for CL/F, apparent clearance / Vp/F, apparent peripheral volume of distribution: parent; for Covariate effect ECOG 2—CL/F / Covariate effect Healthy subject—CL/F / Covariate effect Healthy subject—Vp/F / Covariate effect PPI—F1 (relative bioavailability): relative change (1 + estimate)
# Procedure, shortened: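 Model: 2-compartment, 5-transit absorption chain, first-order absorption and elimination. Metabolite formation was CL/F × fraction metabolized, fixed at 0.4. BSV and BOV were exponential; residual error was additive on log scale. Precision was checked by bootstrap.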
# [6] = cited from earlier work; remark: listed apart in the source
# [7] = tested on: Bruton tyrosine kinase (BTK); details: cited from earlier work
# [8] = relative to a reference cancer population
# [9] = bootstrap 50th [2.5th, 97.5th percentile]
# [10] = final model fixed effect, estimate (%RSE)
# [11] = final model, bootstrap 50th [2.5th, 97.5th percentile]
structure (smiles),measurement,setting,value
CC#CC(=O)N1CCC[C@H]1c1nc(-c2ccc(C(=O)Nc3ccccn3)cc2)c2c(N)nccn12 [acalabrutinib],"Reduction of AUC24h,ss by coadministration of PPIs",[1],36%
same,"AUC24h,ss higher in subjects with ECOG PS ≥ 2",[1]; [8],21%
same,"AUC24h,ss lower in healthy subjects",[1]; [8],32%
same,"Cmax,ss higher in subjects with ECOG PS ≥ 2",[1]; [8],14%
same,"Cmax,ss lower in healthy subjects",[1]; [8],24%
same,Exposure lower with concomitant PPI use,[1],36%
same,Decrease of AUC on coadministration with omeprazole (PPI),[2],43%
same,Solubility dependence on pH,[3],decreases with increasing gut pH
same,Effect of a high-calorie meal on Cmax,[4],delayed and decreased
same,Effect of a high-calorie meal on mean AUC,[4],similar
same,"BOV F1 (between-occasion variability, relative bioavailability)",[5]; [9],"55.3 [50.4, 61.1] CV%"
same,BOV MTT (between-occasion variability),[5]; [9],"119 [104, 137] CV%"
same,BSV CL/F (between-subject variability),[5]; [9],"24.1 [20.4, 28] CV%"
same,BSV Vc/F,[5]; [9],"284 [225, 367] CV%"
same,BSV Vp/F,[5]; [9],"33.9 [25, 42.4] CV%"
same,"BOV F1 (between-occasion variability, relative bioavailability)",[5]; estimate (%RSE),56.1 (1.80) CV%
same,BOV MTT (between-occasion variability),[5]; estimate (%RSE),118 (2.39) CV%
same,BSV CL/F (between-subject variability),[5]; estimate (%RSE),23.8 (5.86) CV%
same,BSV Vc/F,[5]; estimate (%RSE),270 (6.51) CV%
same,BSV Vp/F,[5]; estimate (%RSE),33.7 (6.96) CV%
same,"Ka, first-order absorption rate constant",[5]; [10],1.48 (2.63) h^−1
same,"MTT, mean transit time",[5]; [10],0.459 (4.16) h
same,"CL/F, apparent clearance",[5]; [10],134 (1.97) L/h
same,"Vp/F, apparent peripheral volume of distribution",[5]; [10],110 (3.45) L
same,"Ka, first-order absorption rate constant",[5]; [11],"1.48 [1.41, 1.55] h^−1"
same,"MTT, mean transit time",[5]; [11],"0.460 [0.426, 0.492] h"
same,"CL/F, apparent clearance",[5]; [11],"132 [126, 139] L/h"
same,"Vp/F, apparent peripheral volume of distribution",[5]; [11],"108 [97.6, 120] L"
same,Covariate effect ECOG 2—CL/F,[5]; [9],"−0.158 [−0.274, −0.032]"
same,Covariate effect Healthy subject—CL/F,[5]; [9],"0.467 [0.367, 0.569]"
same,Covariate effect Healthy subject—Vp/F,[5]; [9],"−0.554 [−0.6, −0.496]"
same,Covariate effect PPI—F1 (relative bioavailability),[5]; [9],"−0.368 [−0.49, −0.228]"
same,Covariate effect ECOG 2—CL/F,[5]; estimate (%RSE),−0.171 (36.2)
same,Covariate effect Healthy subject—CL/F,[5]; estimate (%RSE),0.467 (19.3)
same,Covariate effect Healthy subject—Vp/F,[5]; estimate (%RSE),−0.556 (5.59)
same,Covariate effect PPI—F1 (relative bioavailability),[5]; estimate (%RSE),−0.358 (7.01)
same,BOV on MTT,[5]; remaining variability in absorption not related to PPIs,118%
CC#CC(=O)NCCCC(=O)c1nc(-c2ccc(C(=O)Nc3ccccn3)cc2)c2c(N)nccn12 [ACP‐5862],"Reduction of AUC24h,ss by coadministration of PPIs",[1],36%
same,Exposure lower with concomitant PPI use,[1],36%
same,Mean exposure relative to that of acalabrutinib,[6],approximately 2 fold
same,Potency for BTK inhibition relative to acalabrutinib,[7],approximately half as potent as acalabrutinib
same,BSV CLM/F,[5]; [9],"13.1 [9.22, 20.2] CV%"
same,BSV QM/F,[5]; [9],"40 [23.8, 59.2] CV%"
same,BSV VcM/F,[5]; [9],"53.3 [36.9, 71.1] CV%"
same,BSV VpM/F,[5]; [9],"21.2 [15.3, 41.2] CV%"
same,BSV CLM/F,[5]; estimate (%RSE),11.8 (21.1) CV%
same,BSV QM/F,[5]; estimate (%RSE),40.7 (14.4) CV%
same,BSV VcM/F,[5]; estimate (%RSE),47.2 (12.1) CV%
same,BSV VpM/F,[5]; estimate (%RSE),19.2 (30.5) CV%
same,"CLM/F, apparent clearance metabolite",[5]; [10],21.8 (1.98) L/h
same,"VcM/F, apparent central volume of distribution metabolite",[5]; [10],22.7 (6.66) L
same,"VpM/F, apparent peripheral volume of distribution metabolite",[5]; [10],89.2 (4.58) L
same,"CLM/F, apparent clearance metabolite",[5]; [11],"21.6 [20.2, 22.6] L/h"
same,"VcM/F, apparent central volume of distribution metabolite",[5]; [11],"22.7 [19.5, 25.8] L"
same,"VpM/F, apparent peripheral volume of distribution metabolite",[5]; [11],"88.1 [77.6, 97] L"
